Source: ChEMBL document CHEMBL1806473, “Structure-based optimization of click-based histone deacetylase inhibitors” (Eur J Med Chem, 2011)

Columns and labels:
[1] = test system: HOP-62; assay: Cytotoxicity against human HOP62 cells; type: cell-based
Outline: (§1)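 Tested in the NCI in vitro disease-oriented human tumour cell line screen, with screening performed by NCI. Growth was read by SRB signal over the drug incubation period at five concentrations: 100, 10, 1.0, 0.1 and 0.01 μM. GI50 is the concentration that reduces growth of treated cells to half that of control cells.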

[2] = test system: OVCAR-4; assay: Antiproliferative activity against human OVCAR4 cells by SRB assay; type: functional
Outline: (§2)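 Tested in the NCI in vitro human tumor cell line screen, run by the National Cancer Institute. Each compound was given at five concentrations (100, 10, 1.0, 0.1 and 0.01 μM). GI50 is the drug concentration that reduces growth of treated cells to half that of control cells during drug incubation, judged from the SRB signal.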

[3] = test system: HL-60(TB); assay: Cytotoxicity against human HL-60(TB) cells; type: cell-based
[4] = test system: MOLT-4; assay: Antiproliferative activity against human MOLT4 cells by SRB assay; type: functional; outline: as §2
[5] = test system: EKVX; assay: Antiproliferative activity against human EKVX cells by SRB assay; type: functional; outline: as §2
[6] = test system: EKVX; assay: Cytotoxicity against human EKVX cells; type: cell-based; outline: as §1
[7] = test system: MDA-MB-435; assay: Antiproliferative activity against human MDA-MB-435 cells by SRB assay; type: functional; outline: as §2
[8] = test system: PC-3; assay: Cytotoxicity against human PC3 cells; type: cell-based
[9] = test system: OVCAR-3; assay: Cytotoxicity against human OVCAR3 cells; type: cell-based; outline: as §1
[10] = test system: CAKI-1; assay: Antiproliferative activity against human Caki1 cells by SRB assay; type: functional; outline: as §2
[11] = test system: M14; assay: Antiproliferative activity against human M14 cells by SRB assay; type: functional; outline: as §2
[12] = test system: MDA-MB-231; assay: Antiproliferative activity against human MDA-MB-231 cells by SRB assay; type: functional; outline: as §2
[13] = test system: KM12; assay: Antiproliferative activity against human KM12 cells by SRB assay; type: functional; outline: as §2
[14] = test system: SK-OV-3; assay: Cytotoxicity against human SKOV3 cells; type: cell-based
[15] = test system: SK-MEL-28; assay: Antiproliferative activity against human SK-MEL-28 cells by SRB assay; type: functional; outline: as §2
[16] = test system: SNB-19; assay: Antiproliferative activity against human SNB19 cells by SRB assay; type: functional; outline: as §2
[17] = test system: SN12C; assay: Cytotoxicity against human SN12C cells; type: cell-based
Outline: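 Screened by NCI in its in vitro disease-oriented human tumour cell line panel. Compounds tested at five concentrations (100, 10, 1.0, 0.1 and 0.01 μM). Growth read by sulforhodamine B (SRB) signal. GI50 is the concentration reducing growth of treated cells to half that of control cells during the drug incubation.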

[18] = test system: NCI-H23; assay: Cytotoxicity against human NCI-H23 cells; type: cell-based
[19] = test system: LOX IMVI; assay: Antiproliferative activity against human LOXIMVI cells by SRB assay; type: functional; outline: as §2
[20] = test system: SF-295; assay: Antiproliferative activity against human SF295 cells by SRB assay; type: functional; outline: as §2
[21] = test system: HT-29; assay: Cytotoxicity against human HT-29 cells; type: cell-based; outline: as §1
[22] = test system: CAKI-1; assay: Cytotoxicity against human Caki1 cells; type: cell-based
[23] = test system: RPMI-8226; assay: Cytotoxicity against human RPMI8226 cells; type: cell-based; outline: as §1
[24] = test system: NCI-H322M; assay: Antiproliferative activity against human NCI-H322M cells by SRB assay; type: functional; outline: as §2
[25] = test system: SK-MEL-28; assay: Cytotoxicity against human SK-MEL-28 cells; type: cell-based
[26] = test system: 786-0; assay: Cytotoxicity against human 786-0 cells; type: cell-based
[27] = test system: CCRF-CEM; assay: Cytotoxicity against human CCRF-CEM cells; type: cell-based
[28] = test system: M14; assay: Cytotoxicity against human M14 cells; type: cell-based
[29] = test system: UACC-62; assay: Antiproliferative activity against human UACC62 cells by SRB assay; type: functional
Outline: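 Cell growth was tested in the NIH in vitro disease-oriented human tumor cell line screen, which NCI ran for these compounds. Compounds were tested at five concentrations (100, 10, 1.0, 0.1 and 0.01 μM), and growth was read by SRB signal. GI50 is the drug concentration that reduces growth of treated cells to half that of control cells during drug incubation.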

**Q.** Which LC50 [1] does the source give for `O=C(/C=C/c1ccc(CN(CCO)CCc2c[nH]c3ccccc23)cc1)NO` [DACINOSTAT] here?
**A.** The LC50 was > 100000 nM.

**Q.** What about the GI50 [2] of the same compound?
**A.** Its GI50 is 3210 nM.

**Q.** What about the LC50 [3] of the same compound?
**A.** Its LC50 is > 100000 nM.

**Q.** What about the GI50 [4] of the same compound?
**A.** The GI50 was 311 nM.

**Q.** What about the GI50 [5] of the same compound?
**A.** The GI50 was 1750 nM.

**Q.** And the LC50 [6]?
**A.** Its LC50 is > 100000 nM.

**Q.** And the GI50 [7]?
**A.** The GI50 was 537 nM.

**Q.** And the LC50 [8]?
**A.** Its LC50 is 73500 nM.

**Q.** What about the LC50 [9] of the same compound?
**A.** The LC50 was 51000 nM.

**Q.** What about the GI50 [10] of the same compound?
**A.** The GI50 was 619 nM.

**Q.** And the GI50 [11]?
**A.** The GI50 was 849 nM.

**Q.** What about the GI50 [12] of the same compound?
**A.** Its GI50 is 1960 nM.

**Q.** And the GI50 [13]?
**A.** Its GI50 is 1040 nM.

**Q.** What about the LC50 [14] of the same compound?
**A.** The LC50 was 28500 nM.

**Q.** What about the GI50 [15] of the same compound?
**A.** Its GI50 is 993 nM.

**Q.** And the GI50 [16]?
**A.** The GI50 was 1530 nM.

**Q.** And the LC50 [17]?
**A.** Its LC50 is > 100000 nM.

**Q.** What about the LC50 [18] of the same compound?
**A.** The LC50 was > 100000 nM.

**Q.** And the GI50 [19]?
**A.** Its GI50 is 1080 nM.

**Q.** And the GI50 [20]?
**A.** The GI50 was 743 nM.

**Q.** And the LC50 [21]?
**A.** The LC50 was > 100000 nM.

**Q.** What about the LC50 [22] of the same compound?
**A.** The LC50 was 5790 nM.

**Q.** And the LC50 [23]?
**A.** Its LC50 is > 100000 nM.

**Q.** What about the GI50 [24] of the same compound?
**A.** Its GI50 is 2260 nM.

**Q.** And the LC50 [25]?
**A.** The LC50 was 31900 nM.

**Q.** What about the LC50 [26] of the same compound?
**A.** Its LC50 is 52400 nM.

**Q.** And the LC50 [27]?
**A.** Its LC50 is > 100000 nM.

**Q.** And the LC50 [28]?
**A.** The LC50 was 93800 nM.

**Q.** What about the GI50 [29] of the same compound?
**A.** The GI50 was 379 nM.
